The text below walks through data of ChEMBL document CHEMBL2401693, “Chromatographic separation of piracetam and its metabolite in a mixture of microsomal preparations, followed by an MS/MS analysis” (Eur J Med Chem, 2013).

The structures appear in SMILES notation.

As usually defined, the MRT is the average time that molecules of a dose stay in the body. The Cmax is the maximum level reached in the sampled fluid or tissue. As a reminder, the AUC is the area under the concentration-time curve, a measure of exposure. As a reminder, the Tmax is the time at which the peak concentration occurs.

Series [1] deals with Rattus norvegicus. The series can be described thus: […] in Wistar rat assessed as Metabolite M1 at 50 mg/kg, po. In kind it is ADME, organism-based. Details: dose 50 mg/kg, route oral. The following applies: in vivo.
Series [2] relates to Liver microsomes. The series can be described thus: Metabolic stability in human liver microsomes assessed as compound remaining after 30 mins by UPLC-MS/MS analysis. In kind it is ADME, Microsome. The note with it: 0.5 h.
The test system of series [3] is Plasma. The series can be described thus: Stability in rat plasma assessed as metabolite M1 at 180 ng/ml during three freeze-thaw cycles. In kind it is ADME, cell-free. The method in brief:
(§1)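 M1 spiked into drug-free rat plasma at QC low and high levels, six replicates per level; extracted with ethyl acetate, UPLC-MS/MS. Conditions: bench top room temperature, frozen storage, three freeze–thaw cycles (frozen ≥12 h each), processed samples in autosampler. Stable if accuracy and precision within 15%; reported as % nominal and RSD.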

Series [4] concerns Plasma. Kind of series: Stability in rat plasma assessed as Metabolite M1at 20 ng/ml after 24 hrs by autosampler analysis. The series is classed as ADME, cell-free. The method in brief:
as §1

Series [5] concerns Plasma. Kind of series: Stability in rat plasma assessed as Metabolite M1at 20 ng/ml after 30 days at -20 degC. The series is classed as ADME, cell-free. The note with it: 720 h. In short, it runs like this: as §1
Series [6] has as its system Liver microsomes. Kind of series: Metabolic stability in human liver microsomes assessed as compound remaining after 10 mins by UPLC-MS/MS analysis. The series is classed as ADME, Microsome. For orientation: Liver microsomes are a subcellular fraction often used to study metabolism.
In series [7] the test system is Plasma. Kind of series: Stability in rat plasma assessed as Metabolite M1at 20 ng/ml during three freeze-thaw cycles. The series is classed as ADME, cell-free. The method in brief: as §1
Series [8] deals with Rattus norvegicus. The series can be described thus: AUC (0 to t) in Wistar rat assessed as Metabolite M1 at 50 mg/kg, po. The series is classed as ADME, organism-based, Plasma. Details: dose 50 mg/kg, route oral. The note with it: in vivo.
Series [9] has as its system Rattus norvegicus. Kind of series: Cmax in Wistar rat assessed as Metabolite M1 at 50 mg/kg, po. The following applies: in vivo. In kind it is ADME, organism-based. Details: dose 50 mg/kg, route oral.
For series [10], the system named is Liver microsomes. The series can be described thus: Metabolic stability in human liver microsomes assessed as compound remaining after 20 mins by UPLC-MS/MS analysis. The series is classed as ADME, Microsome.
Series [11] deals with Rattus norvegicus. Kind of series: AUC (0 to infinity) in Wistar rat assessed as Metabolite M1 at 50 mg/kg, po. In kind it is ADME, organism-based, Plasma. Also noted: dose 50 mg/kg, route oral, time infinity. The note with it: in vivo.
Series [12] concerns Rattus norvegicus. The series can be described thus: Apparent elimination half life in Wistar rat assessed as Metabolite M1 at 50 mg/kg, po. In kind it is ADME, organism-based. Also noted: dose 50 mg/kg, route oral. The note with it: in vivo.
Series [13] has as its system Plasma. Kind of series: Stability in rat plasma assessed as Metabolite M1at 20 ng/ml after 10 days at -80 degC. The series is classed as ADME, cell-free. The note with it: 240 h. The method in brief:
as §1

For series [14], the system named is Plasma. Kind of series: Stability in rat plasma assessed as metabolite M1 at 180 ng/ml after 2 hrs at room temperature. The series is classed as ADME, cell-free. In short, it runs like this:
as §1

In series [15] the test system is Liver microsomes. The series can be described thus: Metabolic stability in human liver microsomes assessed as compound remaining after 50 mins by UPLC-MS/MS analysis. The series is classed as ADME, Microsome.
The subject of series [16] is Plasma. The series can be described thus: Stability in rat plasma assessed as metabolite M1 at 180 ng/ml after 30 days at -20 degC. In kind it is ADME, cell-free. The following applies: 720 h. The method in brief:
as §1

Series [17] concerns Liver microsomes. The series can be described thus: Metabolic stability in human liver microsomes assessed as compound remaining after 40 mins by UPLC-MS/MS analysis. In kind it is ADME, Microsome.
Series [18] concerns Rattus norvegicus. Kind of series: Clearance in Wistar rat assessed as Metabolite M1 at 50 mg/kg, po. In kind it is ADME, organism-based. Details: dose 50 mg/kg, route oral. The following applies: in vivo.
Series [19] deals with Plasma. The series can be described thus: Stability in rat plasma assessed as metabolite M1 at 180 ng/ml after 24 hrs by autosampler analysis. The series is classed as ADME, cell-free. The method in brief: as §1
Series [20] relates to Liver microsomes. The series can be described thus: Metabolic stability in human liver microsomes assessed as retention time by UPLC-MS/MS analysis. The series is classed as ADME, Microsome. In short, it runs like this:
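UPLC on BEH column (1.7 µm) at 30 °C, isocratic acetonitrile/10 mM ammonium acetate pH 5.0 (15:85), 0.3 ml/min, 5 µL injection, PDA 209 nm with Q-TOF ESI positive mode.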

Series [21] relates to Plasma. Kind of series: Stability in rat plasma assessed as metabolite M1 at 180 ng/ml after 10 days at -80 degC. In kind it is ADME, cell-free. The note with it: 240 h. In short, it runs like this:
as §1

In series [22] the test system is Plasma. The series can be described thus: Stability in rat plasma assessed as Metabolite M1at 20 ng/ml after 2 hrs at room temperature. In kind it is ADME, cell-free. In short, it runs like this:
as §1

Series [23] has as its system Rattus norvegicus. Kind of series: Tmax in Wistar rat assessed as Metabolite M1 at 50 mg/kg, po. The series is classed as ADME, organism-based. Details: dose 50 mg/kg, route oral. The note with it: in vivo.
In series [24] the test system is Liver microsomes. The series can be described thus: Drug metabolism in human liver microsomes assessed as Metabolite M1 formation after 40 mins by UPLC-MS/MS analysis. The series is classed as ADME, Microsome. The method in brief:
(§2)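 Pooled human liver microsomes (30 donors), 0.5 mg protein/ml, in 50 mM Tris-HCl pH 7.4 with 5 mM MgCl2 and 50 mM piracetam (final 500 µL), triplicate tubes, 37 °C with shaking. After 10-min preincubation, reaction started with 2 mM NADPH. Stopped with cold ethyl acetate at the stated time, then centrifuged, reconstituted in mobile phase and analysed by UPLC-MS/MS.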

The test system of series [25] is Liver microsomes. Kind of series: Drug metabolism in human liver microsomes assessed as Metabolite M1 formation after 10 mins by UPLC-MS/MS analysis. The series is classed as ADME, Microsome. The method in brief: as §2
Series [26] has as its system Liver microsomes. The series can be described thus: Drug metabolism in human liver microsomes assessed as Metabolite M1 formation after 50 mins by UPLC-MS/MS analysis. The series is classed as ADME, Microsome. In short, it runs like this:
as §2

Series [27] concerns Liver microsomes. The series can be described thus: Drug metabolism in human liver microsomes assessed as Metabolite M1 formation after 30 mins by UPLC-MS/MS analysis. The series is classed as ADME, Microsome. The following applies: 0.5 h. The method in brief:
as §2

In series [28] the test system is Liver microsomes. Kind of series: Drug metabolism in human liver microsomes assessed as Metabolite M1 formation after 20 mins by UPLC-MS/MS analysis. The series is classed as ADME, Microsome. In short, it runs like this:
as §2

With `NC(=O)CN1CCCC1=O` [PIRACETAM], in series [1], the mean residence time (MRT) came to 5.542 h. Also, the Stability in [2] came out at 43.78 µM; in series [6], 47.56 µM; in series [10], 45.66 µM; in series [15] it was 36.22 µM; in series [17] it was 40.56 µM. The Drug metabolism in series [3] stood at 178.42 ng/mL; in [4], 19.043 ng/mL; in [5], 18.787 ng/mL; in series [7] it was 18.88 ng/mL; in series [13] it was 18.853 ng/mL; in series [14], 178.883 ng/mL. The Drug metabolism in [16] was found to be 179.123 ng/mL; in series [19], 178.753 ng/mL; in series [21], 179.13 ng/mL; in [22] it was 19.347 ng/mL. Besides, in [8], the AUCt came to 928.445 µg·h/mL. In addition, the Cmax in series [9] amounted to 155.39 ng/mL. Further, in [11], the exposure (AUC) was determined as 939.178 µg·h/mL. In addition, in series [12], the “betat1/2(app)” value was 3.652 h. Also, the CL in [18] stood at 887.3 mL/min/kg. The Retention_time in [20] is recorded as 2.726 min. Further, the time of peak concentration (Tmax) in series [23] was 1 h.

For the molecule `O=C(O)CN1CCCC1=O`, the Drug metabolism was 9.23 µM in [24]; 2.42 µM in series [25]; 13.89 µM in series [26]; 6.45 µM in [27]; 4.79 µM in series [28]. Moreover, the Retention_time in series [20] came to 2.042 min.
